Calls of active or inactive are those of the source. The calls are words filed in the database; no cut-off is given here.
Columns and labels:
Adenosine receptor A2a [1] = biological target: T1, Adenosine receptor A2a (Homo sapiens, UniProt P29274); experiment: Binding affinity to human wild type adenosine A2A receptor expressed in Expi293F cells assessed as inhibition constant taken from literature
Adenosine receptor A2a [2] = biological target: T1, Adenosine receptor A2a; experiment: Binding affinity to human wild type adenosine A2A receptor expressed in Expi293F cells assessed as dissociation constant by surface plasmon resonance assay
Adenosine receptor A3 = biological target: T2, Adenosine receptor A3 (Homo sapiens, UniProt P0DMS8); experiment: (§1) Binding affinity to human wild type adenosine A3 receptor expressed in Expi293F cells assessed as dissociation constant by surface plasmon resonance assay
T2 sequence (P0DMS8 whole entry): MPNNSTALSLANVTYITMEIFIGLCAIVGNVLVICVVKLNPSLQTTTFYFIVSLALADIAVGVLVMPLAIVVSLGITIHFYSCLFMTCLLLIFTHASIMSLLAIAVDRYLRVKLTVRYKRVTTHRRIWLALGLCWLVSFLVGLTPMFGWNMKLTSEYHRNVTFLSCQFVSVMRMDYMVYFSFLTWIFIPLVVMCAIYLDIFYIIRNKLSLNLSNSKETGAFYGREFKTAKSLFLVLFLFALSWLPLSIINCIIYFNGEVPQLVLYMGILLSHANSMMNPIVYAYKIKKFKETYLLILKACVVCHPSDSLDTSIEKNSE

Adenosine receptor A1 [3] = biological target: T3, Adenosine receptor A1 (Homo sapiens, UniProt P30542); experiment: Binding affinity to human wild type adenosine A1 receptor expressed in Expi293F cells assessed as dissociation constant by surface plasmon resonance assay
T3 sequence (P30542 whole entry): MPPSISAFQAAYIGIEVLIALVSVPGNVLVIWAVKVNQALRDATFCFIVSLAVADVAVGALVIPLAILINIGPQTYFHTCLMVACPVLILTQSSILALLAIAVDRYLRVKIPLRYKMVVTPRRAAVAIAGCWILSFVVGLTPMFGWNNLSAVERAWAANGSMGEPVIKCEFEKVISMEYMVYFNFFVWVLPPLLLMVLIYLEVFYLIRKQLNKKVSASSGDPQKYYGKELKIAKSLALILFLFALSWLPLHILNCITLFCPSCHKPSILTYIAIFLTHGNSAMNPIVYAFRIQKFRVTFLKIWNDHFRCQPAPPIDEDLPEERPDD

Adenosine receptor A2b [4] = biological target: T4, Adenosine receptor A2b (Homo sapiens, UniProt P29275); experiment: Binding affinity to human wild type adenosine A2B receptor expressed in Expi293F cells assessed as dissociation constant by surface plasmon resonance assay
T4 sequence (P29275 whole entry): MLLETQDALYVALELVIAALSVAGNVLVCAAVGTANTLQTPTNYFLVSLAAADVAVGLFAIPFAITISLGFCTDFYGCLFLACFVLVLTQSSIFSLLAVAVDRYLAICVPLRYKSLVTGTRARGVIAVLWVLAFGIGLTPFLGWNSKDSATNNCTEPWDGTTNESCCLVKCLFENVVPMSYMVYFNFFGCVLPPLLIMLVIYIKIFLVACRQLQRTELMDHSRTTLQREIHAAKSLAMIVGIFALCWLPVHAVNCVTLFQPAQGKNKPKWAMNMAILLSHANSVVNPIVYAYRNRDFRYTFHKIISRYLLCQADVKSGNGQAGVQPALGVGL

Adenosine receptor A2a [5] = biological target: T1, Adenosine receptor A2a; experiment: Antagonist activity at human adenosine A2A receptor expressed in HEK293T cells assessed as inhibition of EC20 concentration of NECA-induced cAMP accumulation by GloSensor cAMP accumulation assay; format: functional, cell-based; settings: filed as antagonist
Outline: (§2)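 HEK293T cells expressing A2A, GloSensor luciferase cAMP read-out; concentration–response curves run against EC20 NECA (3 nM). Data as % of maximum NECA response; mean ± SEM of at least three independent experiments in technical duplicate. Maximum tested concentration 0.63 mM where compound supply was limited; compounds also checked in cells lacking transfected A2A.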

Adenosine receptor A2a [6] = biological target: T1, Adenosine receptor A2a; experiment: Antagonist activity at human adenosine A2A receptor expressed in HEK293T cells assessed as inhibition of EC20 concentration of NECA-induced cAMP accumulation at higher concentration by GloSensor cAMP accumulation assay; format: functional, cell-based; settings: filed as antagonist
Outline: as §2

Adenosine receptor A2a [7] = biological target: T1, Adenosine receptor A2a; experiment: Allosteric modulator activity at human adenosine A2A receptor expressed in HEK293T cells assessed as stimulation of NECA-induced cAMP accumulation by GloSensor cAMP accumulation assay; format: functional, cell-based; settings: filed as positive allosteric modulator
Outline: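 GloSensor cAMP accumulation in HEK293T cells transiently expressing A2A; compound tested for modulation of NECA-stimulated cAMP (EC80 and EC20 NECA), concentrations up to 30 μM. Data as % of maximum NECA response; mean ± SEM of three to four experiments in at least duplicate.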

Adenosine receptor A2a [8] = biological target: T1, Adenosine receptor A2a; experiment: Antagonist activity at human adenosine A2A receptor expressed in HEK293T cells assessed as inhibition of EC20 concentration of NECA-induced cAMP accumulation by measuring fold change in potency by GloSensor cAMP accumulation assay; format: functional, cell-based; settings: filed as antagonist
[9] = biological target: T5, Adenosine receptor A1 (Homo sapiens) (UniProt P30542); experiment: Binding affinity to human wild type adenosine A1 receptor expressed in Expi293F cells assessed as affinity off-rate by surface plasmon resonance assay
T5 sequence (whole entry): T3 sequence (P30542 whole entry)

Adenosine receptor A1 [10] = biological target: T3, Adenosine receptor A1; experiment: Binding affinity to human wild type adenosine A1 receptor expressed in Expi293F cells assessed as affinity on-rate by surface plasmon resonance assay
[11] = biological target: T5, Adenosine receptor A1 (Homo sapiens); experiment: Binding affinity to human wild type adenosine A1 receptor expressed in Expi293F cells assessed as affinity on-rate by surface plasmon resonance assay
[12] = biological target: T6, Adenosine receptor A3 (Homo sapiens) (UniProt P0DMS8); experiment: Binding affinity to human wild type adenosine A3 receptor expressed in Expi293F cells assessed as affinity off-rate by surface plasmon resonance assay
T6 sequence (whole entry): T2 sequence (P0DMS8 whole entry)

[13] = biological target: T6, Adenosine receptor A3 (Homo sapiens); experiment: Binding affinity to human wild type adenosine A3 receptor expressed in Expi293F cells assessed as affinity on-rate by surface plasmon resonance assay
[14] = biological target: Glycogen synthase kinase-3 alpha (Homo sapiens, UniProt P49840); experiment: Inhibition of recombinant human GSKalpha
Sequence of Glycogen synthase kinase-3 alpha (P49840 whole entry): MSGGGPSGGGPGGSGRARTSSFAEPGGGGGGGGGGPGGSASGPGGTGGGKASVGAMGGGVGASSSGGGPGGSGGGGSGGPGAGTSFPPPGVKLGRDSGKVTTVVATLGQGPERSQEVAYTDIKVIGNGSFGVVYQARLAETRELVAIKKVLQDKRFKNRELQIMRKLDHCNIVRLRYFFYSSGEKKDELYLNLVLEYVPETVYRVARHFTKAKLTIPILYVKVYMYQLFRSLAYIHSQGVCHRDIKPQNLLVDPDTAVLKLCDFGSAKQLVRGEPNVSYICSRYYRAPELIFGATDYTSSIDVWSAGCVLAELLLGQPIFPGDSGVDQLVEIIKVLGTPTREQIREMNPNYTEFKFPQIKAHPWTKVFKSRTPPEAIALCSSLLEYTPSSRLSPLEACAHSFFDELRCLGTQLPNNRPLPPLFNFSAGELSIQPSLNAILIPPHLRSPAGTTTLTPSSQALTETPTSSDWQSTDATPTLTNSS

[15] = biological target: T6, Adenosine receptor A3 (Homo sapiens); experiment: as §1
[16] = biological target: T7, Adenosine receptor A2b (Homo sapiens) (UniProt P29275); experiment: Binding affinity to human wild type adenosine A2B receptor expressed in Expi293F cells assessed as affinity off-rate by surface plasmon resonance assay
T7 sequence (whole entry): T4 sequence (P29275 whole entry)

Adenosine receptor A2b [17] = biological target: T4, Adenosine receptor A2b; experiment: Binding affinity to human wild type adenosine A2B receptor expressed in Expi293F cells assessed as inhibition constant by surface plasmon resonance assay
Adenosine receptor A2b [18] = biological target: T4, Adenosine receptor A2b; experiment: Binding affinity to human wild type adenosine A2B receptor expressed in Expi293F cells assessed as affinity on-rate by surface plasmon resonance assay
HEK-293T = experiment: Effect on cAMP accumulation in HEK293T cells by GloSensor cAMP accumulation assay; format: functional, cell-based; settings: Homo sapiens
Outline: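 HEK293T cells transiently expressing the A2A receptor, with a GloSensor luciferase cAMP read-out. Compound concentration series were tested against NECA at EC80 (500 nM) or EC20 (3 nM), and for agonist activity alone. Cells lacking transfected A2A served as control. Responses are expressed as a percentage of the maximum NECA response, as mean ± SEM of at least three independent experiments in technical duplicate.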

Adenosine receptor A2b [19] = biological target: T4, Adenosine receptor A2b; experiment: Binding affinity to human wild type adenosine A2B receptor expressed in Expi293F cells assessed as affinity on-rate by surface plasmon resonance assay
Adenosine receptor A2a [20] = biological target: T1, Adenosine receptor A2a; experiment: Antagonist activity at human adenosine A2A receptor expressed in HEK293T cells assessed as inhibition of EC20 concentration of NECA-induced cAMP accumulation at 0.63 mM by GloSensor cAMP accumulation assay; format: functional, cell-based; settings: filed as antagonist
Outline: as §2

Adenosine receptor A2a [21] = biological target: T1, Adenosine receptor A2a; experiment: Antagonist activity at human adenosine A2A receptor expressed in HEK293T cells assessed as inhibition of 500 nM NECA-induced cAMP accumulation by GloSensor cAMP accumulation assay; settings: filed as antagonist

T1 sequence (P29274 whole entry): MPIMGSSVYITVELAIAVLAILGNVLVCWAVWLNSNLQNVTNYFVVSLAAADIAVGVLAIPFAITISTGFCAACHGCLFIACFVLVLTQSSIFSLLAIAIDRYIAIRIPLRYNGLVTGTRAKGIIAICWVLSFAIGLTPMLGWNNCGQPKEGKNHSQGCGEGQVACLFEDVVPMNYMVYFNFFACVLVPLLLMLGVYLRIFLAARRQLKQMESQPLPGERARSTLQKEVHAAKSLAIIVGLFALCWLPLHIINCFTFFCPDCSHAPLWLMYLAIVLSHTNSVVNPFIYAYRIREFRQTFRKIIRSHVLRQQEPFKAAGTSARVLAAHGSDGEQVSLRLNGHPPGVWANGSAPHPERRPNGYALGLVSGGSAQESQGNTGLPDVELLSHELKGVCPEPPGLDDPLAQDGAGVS

Compound | Kd (Adenosine receptor A2a [2]) [µM] | Kd (Adenosine receptor A3) [µM] | Kd (Adenosine receptor A1 [3]) [µM] | Kd (Adenosine receptor A2b [4]) [µM] | other results
Nc1nc(Nc2ccccc2)nc2c1ncn2[C@@H]1O[C@H](CO)[C@@H](O)[C@H]1O | 0.0091 |  |  |  | Ki (Adenosine receptor A2a [1]): 0.076 µM
Nc1nsc(-c2ccccc2)n1 | 139 | 102 | 122 | 108 | 
Nc1nc(N)nc(-c2ccccc2)n1 [BENZOGUANAMINE] | 1.5 | 104 | 2.21 | 107 | Activity (Adenosine receptor A2a [5]): Active
Cn1c(=O)[nH]c2ccccc2c1=O | 28.8 | 18.9 | 34.3 | 148 | 
CS(=O)(=O)c1ccc(C(=O)Nc2cccc(Cl)c2)cc1 | 13.5 | 18 | 7.6 | 19.3 | Activity (Adenosine receptor A2a [6]): Active
O=C(Nc1ccccc1)Nc1ccccn1 | 50.9 | 52 | 41 | 43.3 | 
Nc1nsc(-c2ccc(Cl)cc2)n1 | 21.8 | 36.5 | 20.7 | 45 | Activity (Adenosine receptor A2a [7]): Active; Activity (Adenosine receptor A2a [8]): Active
O=C(NCc1ccccc1)c1ccc2nonc2c1 | 100 | 180 | 92 | 22 | 
O[C@H]1CC[C@H](Nc2nc(-c3ccccc3)nc3[nH]ccc23)CC1 |  |  | 0.00546 |  | K [9]: 0.0034 s⁻¹; ka (Adenosine receptor A1 [10]): 6.27 10^5/M/s; K [11]: 6.27 10^5/M/s
O=C(Nc1n[nH]c2nc(-c3ccco3)c(Br)cc12)C1CC1 | 0.56 |  | 2.12 |  | K [9]: 0.09 s⁻¹; Activity (Adenosine receptor A2a [8]): Active; K [11]: 4.25 10^4/M/s; K [12]: 0.041 s⁻¹
COc1cc(/C=N/Nc2ncnc3c2cnn3-c2ccccc2)ccc1O |  |  | 1.21 |  | Activity [13]: Active; IC50 [14]: 0.1 µM; K [9]: 0.06 s⁻¹; Activity (Adenosine receptor A2a [8]): Active; K [11]: 5.33 10^4/M/s; Activity [15]: Active; Activity (Adenosine receptor A2a [2]): Active
CC(C)n1ncc2cc(C(=O)NCc3ccco3)cnc21 | 210 | 400 | 27 | 80 | 
Nc1nncc(-c2ccc(Br)cc2)n1 | 50 |  | 1.1 |  | Activity (Adenosine receptor A2a [6]): Active
N#Cc1c(N)nc(SCc2ncc[nH]2)c(C#N)c1-c1ccc(O)cc1 |  |  |  | 0.0782 | K [16]: 0.0086 s⁻¹; Ki (Adenosine receptor A2b [17]): 0.012 µM; ka (Adenosine receptor A2b [18]): 1.1 10^5/M/s
CCNC(=O)[C@H]1O[C@@H](n2cnc3c(N)ncnc32)[C@H](O)[C@@H]1O |  |  |  |  | Activity (HEK-293T): Active
Fc1ccc(-c2nn3ccccc3c2-c2ccncc2)cc1 [GW434756X] | 8.9 | 0.74 | 0.00605 | 0.28 | K [9]: 0.01 s⁻¹; K [11]: 1.63 10^6/M/s; ka (Adenosine receptor A2b [19]): 1.52 10^5/M/s; Activity (Adenosine receptor A2a [20]): Active; ka (Adenosine receptor A2b [18]): 1.52 10^5/M/s; K [12]: 0.041 s⁻¹; Activity (Adenosine receptor A2a [21]): Active
NC(=O)c1ncoc1-c1ccccc1 | 31.8 |  |  |  | 
Cc1nn(-c2ccccc2)nc1C(N)=O | 410 | 101 | 78 | 140 | 
Nc1nc(N)c2nccnc2n1 | 9.6 |  |  |  | 
O=c1cc(NCc2ccccc2)nc2ccccn12 | 131 | 200 | 154 | 199 | 
CC(C)NC(=O)c1cc(-c2ccccc2)[nH]n1 | 49 | 80 | 70 | 196 | Activity (Adenosine receptor A2a [6]): Active
Nc1nc(-c2ccccc2)ns1 | 130 | 50.7 | 51.7 | 60.7 | 
Oc1ncnc2[nH]ncc12 [ALLOPURINOL] | 77 |  |  |  | 
Nc1ccc2nnc(-c3ccccc3)n2n1 | 1.11 | 160 | 22.9 | 120 | Activity (Adenosine receptor A2a [5]): Active
O=C1NC(=O)C(c2cccc(Cl)c2)=C1Nc1ccc(O)c(Cl)c1 | 0.11 |  | 2.21 |  | K [9]: 0.27 s⁻¹; Activity (Adenosine receptor A2a [8]): Active; K [11]: 1.21 10^5/M/s; Activity (Adenosine receptor A2a [21]): Active

Reference: ChEMBL document CHEMBL5126601 (ACS Med Chem Lett, 2022)
